# Source: ChEMBL document CHEMBL4007431, “Systematic variation of the benzenesulfonamide part of the GluN2A selective NMDA receptor antagonist TCN-201” (Eur J Med Chem, 2017)
# pIC50: −log10 of the molar value. Active and inactive are the calls of the source. The calls are words filed in the database; no cut-off is given here.
# Target: T1, Glutamate NMDA receptor; Grin1/Grin2a (Rattus norvegicus) (UniProt P35439+Q00959)
# Experiment: Antagonist activity at rat GluN1A/GluN2A receptor expressed in Xenopus laevis oocytes assessed as inhibition of glutamate/glycine-induced channel current at 500 nM at -70 mV holding potential by two electrode voltage clamp method relative to TCN-201
# Format: cell-based
# Outline: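 GluN1a/GluN2A-coinjected oocytes (0.8 ng of each cRNA) under TEVC at −70 mV and room temperature, perfused with Ba2+-Ringer at pH 7.4. 10 µM (S)-glutamate and 10 µM glycine open the channel. Compound at 500 nM final (from 10 mM DMSO stock) in agonist solution. Current inhibition compared with the lead. At least five oocytes each. One-way ANOVA with Tukey post hoc test.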
row,SMILES,fold change (FC)
1,O=C(NNC(=O)c1ccc(CNS(=O)(=O)c2ccccc2Cl)cc1)c1ccccc1,-0.092
2,O=C(NNC(=O)c1ccc(CNS(=O)(=O)c2cccc(I)c2)cc1)c1ccccc1,1.19
3,O=C(NNC(=O)c1ccc(CNS(=O)(=O)c2cccnc2)cc1)c1ccccc1,0.151
4,O=C(NNC(=O)c1ccc(CNS(=O)(=O)c2ccc(F)cc2)cc1)c1ccccc1,0.103
5,O=C(NNC(=O)c1ccc(CNS(=O)(=O)c2ccc(Br)cc2)cc1)c1ccccc1,0.315
6,O=C(NNC(=O)c1ccc(CNS(=O)(=O)c2ccc([N+](=O)[O-])cc2)cc1)c1ccccc1,0.002
7,O=C(NNC(=O)c1ccc(CNS(=O)(=O)c2cccc(Br)c2)cc1)c1ccccc1,1.27
8,COc1cccc(S(=O)(=O)NCc2ccc(C(=O)NNC(=O)c3ccccc3)cc2)c1,-0.062
9,O=C(O)c1ccc(S(=O)(=O)NCc2ccc(C(=O)NNC(=O)c3ccccc3)cc2)cc1,0.283
10,O=C(NNC(=O)c1ccc(CNS(=O)(=O)c2cccc([N+](=O)[O-])c2)cc1)c1ccccc1,0.161
11,O=C(NNC(=O)c1ccc(CNS(=O)(=O)c2ccccc2F)cc1)c1ccccc1,0.019
12,O=C(NNC(=O)c1ccc(CNS(=O)(=O)c2ccc(Cl)cc2)cc1)c1ccccc1,0.279
13,O=C(NNC(=O)c1ccc(CNS(=O)(=O)c2ccccc2[N+](=O)[O-])cc1)c1ccccc1,0.397
14,Cc1cccc(S(=O)(=O)NCc2ccc(C(=O)NNC(=O)c3ccccc3)cc2)c1,0.28
15,O=C(NNC(=O)c1ccc(CNS(=O)(=O)c2cccc(F)c2)cc1)c1ccccc1,0.818
16,O=C(NNC(=O)c1ccc(CNS(=O)(=O)c2cccs2)cc1)c1ccccc1,0.529
17,O=C(NNC(=O)c1ccc(CNS(=O)(=O)c2ccccc2Br)cc1)c1ccccc1,0.045
18,O=C(NNC(=O)c1ccc(CNS(=O)(=O)c2ccc(I)cc2)cc1)c1ccccc1,0.051
19,O=C(NNC(=O)c1ccc(CNS(=O)(=O)c2ccccc2)cc1)c1ccccc1,0.351
20,Nc1ccc(S(=O)(=O)NCc2ccc(C(=O)NNC(=O)c3ccccc3)cc2)cc1,0.379
21,N#Cc1cccc(S(=O)(=O)NCc2ccc(C(=O)NNC(=O)c3ccccc3)cc2)c1,0.151
22,O=C(NNC(=O)c1ccc(CNS(=O)(=O)c2cccc(Cl)c2)cc1)c1ccccc1,1.21

# Target: Glutamate NMDA receptor; Grin1/Grin2a (Rattus norvegicus, UniProt P35439+Q00959)
# Experiment: Antagonist activity at rat GluN1A/GluN2A receptor expressed in Xenopus laevis oocytes assessed as inhibition of glutamate/glycine-induced channel current at -70 mV holding potential by two electrode voltage clamp method
# Format: cell-based
# Outline: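 Oocytes (stage V, defolliculated) coinjected with 0.8 ng GluN1a and 0.8 ng GluN2A cRNA. TEVC at room temperature, holding −70 mV, perfusion with Ba2+-Ringer (10 HEPES, 90 NaCl, 1 KCl, 1.5 BaCl2 mmol/L, pH 7.4). Currents evoked by glutamate plus glycine. Compounds diluted from 10 mM DMSO stocks into agonist solution, 1 nM to 10 µM final. n = 5 oocytes per concentration. Logistic fit with minimum 0% and maximum 100%; x0 taken as the half-maximal inhibition.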
row,SMILES,pIC50
1,O=C(NNC(=O)c1ccc(CNS(=O)(=O)c2cccc(Br)c2)cc1)c1ccccc1,6.69
2,O=C(NNC(=O)c1ccc(CNS(=O)(=O)c2ccc(F)c(Cl)c2)cc1)c1ccccc1,6.29

# Target: Glutamate NMDA receptor; Grin1/Grin2b (Rattus norvegicus) (UniProt P35439+Q00960)
# Experiment: Antagonist activity at rat GluN1A/GluN2B receptor expressed in Xenopus laevis oocytes assessed as inhibition of glutamate/glycine-induced channel current at 10 uM at -70 mV holding potential by two electrode voltage clamp method
# Format: cell-based
# Outline: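 Oocytes were injected with GluN1a and GluN2B cRNA and recorded by TEVC with glutamate/glycine activation. Compounds tested at 10 µM, n = 5. One-way ANOVA with Tukey post hoc test.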
row,SMILES,inhibition
1,O=C(NNC(=O)c1ccc(CNS(=O)(=O)c2cccc(Br)c2)cc1)c1ccccc1,inactive
2,O=C(NNC(=O)c1ccc(CNS(=O)(=O)c2ccc(F)c(Cl)c2)cc1)c1ccccc1,inactive

# Target: T1, Glutamate NMDA receptor; Grin1/Grin2a (Rattus norvegicus)
# Experiment: Potency index, ratio of TCN-201 IC50 to compound IC50 for rat GluN1A/GluN2A receptor expressed in Xenopus laevis oocytes
# Format: cell-based
row,SMILES,Ratio IC50
1,O=C(NNC(=O)c1ccc(CNS(=O)(=O)c2cccc(Br)c2)cc1)c1ccccc1,2.5
